In brackets after ≈: the same amount, converted by molar mass.
Tests used:
Format in all cases: functional
Escherichia coli [1] = assay: Minimum inhibitory concentration was measured against Escherichia coli A 20665, in combination with Kanamycin A at specified concentration
Procedure, shortened: (§1)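 The value is the minimum inhibitory concentration of kanamycin A, in µg/mL, against the listed strain. Strains are designated by their inactivating enzyme, e.g. aminoglycoside 3'-phosphotransferase II producers.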

Escherichia coli [2] = assay: Minimum inhibitory concentration was measured against Escherichia coli A 9632, in combination with Kanamycin A at 8 ug/mL concentration; procedure, shortened: as §1
Providencia rettgeri [3] = assay: Minimum inhibitory concentration was measured against Proteus rettgeri A 9637, in combination with Kanamycin A at specified concentration.; procedure, shortened: as §1
Providencia rettgeri [4] = assay: Minimum inhibitory concentration was measured against Proteus rettgeri A 21615, in combination with Kanamycin A at specified concentration.; procedure, shortened: as §1
Escherichia coli [5] = assay: Minimum inhibitory concentration was measured against Escherichia coli A 20507, in combination with Kanamycin A at specified concentration; procedure, shortened: as §1
Providencia rettgeri [6] = assay: Minimum inhibitory concentration was measured against Proteus rettgeri A 21615, in combination with Kanamycin A at 8 ug/mL concentration; procedure, shortened: as §1
Pseudomonas aeruginosa [7] = assay: Minimum inhibitory concentration was measured against Pseudomonas aeruginosa A 20357
Pseudomonas aeruginosa [8] = assay: Minimum inhibitory concentration was measured against Pseudomonas aeruginosa A 20653, in combination with Kanamycin A at 8 ug/mL concentration; procedure, shortened: as §1
Providencia rettgeri [9] = assay: Minimum inhibitory concentration was measured against Proteus rettgeri A 21615
Pseudomonas aeruginosa [10] = assay: Minimum inhibitory concentration was measured against Pseudomonas aeruginosa A 20357, in combination with Kanamycin A at specified concentration.; procedure, shortened: as §1
Pseudomonas aeruginosa [11] = assay: Minimum inhibitory concentration was measured against Pseudomonas aeruginosa A 20653 in combination with Kanamycin A at specified concentration.; procedure, shortened: as §1
Escherichia coli [12] = assay: Minimum inhibitory concentration was measured against Escherichia coli A 9632, in combination with Kanamycin A at specified concentration; procedure, shortened: as §1
Escherichia coli [13] = assay: Minimum inhibitory concentration was measured against Escherichia coli A 20665, in combination with Kanamycin A at 8 ug/mL concentration; procedure, shortened: as §1
Pseudomonas aeruginosa [14] = assay: Minimum inhibitory concentration was measured against Pseudomonas aeruginosa A 20357, in combination with Kanamycin A at 8 ug/mL concentration; procedure, shortened: as §1
Providencia rettgeri [15] = assay: Minimum inhibitory concentration was measured against Proteus rettgeri A 9637
Providencia rettgeri [16] = assay: Minimum inhibitory concentration was measured against Proteus rettgeri A 9637, in combination with Kanamycin A at 8 ug/mL concentration; procedure, shortened: as §1
Escherichia coli [17] = assay: Minimum inhibitory concentration was measured against Escherichia coli A 20507
Pseudomonas aeruginosa [18] = assay: Minimum inhibitory concentration was measured against Pseudomonas aeruginosa A 20653
Escherichia coli [19] = assay: Minimum inhibitory concentration was measured against Escherichia coli A 9632
Escherichia coli [20] = assay: Minimum inhibitory concentration was measured against Escherichia coli A 20507, in combination with Kanamycin A at 8 ug/mL concentration; procedure, shortened: as §1
Escherichia coli [21] = assay: Minimum inhibitory concentration was measured against Escherichia coli A 20665
Providencia rettgeri [22] = assay: Minimum inhibitory concentration was measured against Proteus rettgeri A 9637, in combination with Kanamycin A at 32 ug/mL concentration
Procedure, shortened: (§2)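 Kanamycin A was serially diluted in Mueller-Hinton broth with each epimino derivative held at a fixed 32 µg/mL (8 µg/mL also run). The value is the minimum inhibitory concentration of kanamycin A in the combination against Bristol-numbered strains, read for lowering of kanamycin A MIC in resistant strains.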

Providencia rettgeri [23] = assay: Minimum inhibitory concentration was measured against Proteus rettgeri A 21615, in combination with Kanamycin A at 32 ug/mL concentration; procedure, shortened: as §2
Pseudomonas aeruginosa [24] = assay: Minimum inhibitory concentration was measured against Pseudomonas aeruginosa A 20653 in combination with Kanamycin A at 32 ug/mL concentration; procedure, shortened: as §2
Pseudomonas aeruginosa [25] = assay: Minimum inhibitory concentration was measured against Pseudomonas aeruginosa A 20357, in combination with Kanamycin A at 32 ug/mL concentration; procedure, shortened: as §2
Escherichia coli [26] = assay: Minimum inhibitory concentration was measured against Escherichia coli A 20507, in combination with Kanamycin A at 32 ug/mL concentration; procedure, shortened: as §2
Escherichia coli [27] = assay: Minimum inhibitory concentration was measured against Escherichia coli A 20665, in combination with Kanamycin A at 32 ug/mL concentration; procedure, shortened: as §2

SMILES	MIC (Escherichia coli [1]) [µg/mL]	MIC (Escherichia coli [2]) [µg/mL]	MIC (Providencia rettgeri [3]) [µg/mL]	MIC (Providencia rettgeri [4]) [µg/mL]	MIC (Escherichia coli [5]) [µg/mL]	MIC (Providencia rettgeri [6]) [µg/mL]	MIC (Pseudomonas aeruginosa [7]) [µg/mL]	MIC (Pseudomonas aeruginosa [8]) [µg/mL]	MIC (Providencia rettgeri [9]) [µg/mL]	MIC (Pseudomonas aeruginosa [10]) [µg/mL]	MIC (Pseudomonas aeruginosa [11]) [µg/mL]	MIC (Escherichia coli [13]) [µg/mL]	MIC (Pseudomonas aeruginosa [14]) [µg/mL]	MIC (Providencia rettgeri [15]) [µg/mL]	MIC (Providencia rettgeri [16]) [µg/mL]	MIC (Escherichia coli [17]) [µg/mL]	MIC (Pseudomonas aeruginosa [18]) [µg/mL]	MIC (Escherichia coli [19]) [µg/mL]	MIC (Escherichia coli [20]) [µg/mL]	MIC (Escherichia coli [21]) [µg/mL]	other results
NCC1OC(OC2C(N)CC(N)C(OC3OC(CO)C(O)C4NC34)C2O)C(N)C(O)C1O (stereo unspecified)	> 125	1	0.5	63	125	63	> 125	> 125	> 125	4	> 125	> 125	4	> 125	0.5	> 125	> 125	63 (≈ 135 µM)	125	> 125	MIC (Escherichia coli [12]): 1 µg/mL
NCC1OC(OC2C(N)CC(N)C(O)C2O)C2NC2C1O (stereo unspecified)	–	–	–	–	32	–	–	–	–	–	–	–	–	–	–	> 125	–	–	63	–	–
NCC1OC(OC2C(N)CC(N)C(OC3OC(CO)C(O)C(N)C3O)C2O)C2NC2C1O (stereo unspecified)	> 125	0.25	0.5	125	125	125	125 (≈ 269 µM)	> 125	> 125	4	> 125	> 125	4	16 (≈ 34.4 µM)	0.5	125 (≈ 269 µM)	125 (≈ 269 µM)	8 (≈ 17.2 µM)	125	125 (≈ 269 µM)	–
NCC1OC(OC2C(NC(=O)OCc3ccccc3)CC(N)C(O)C2O)C(N)C(O)C1O (stereo unspecified)	–	2	–	–	–	125	> 125	> 125	> 125	–	–	> 125	4	> 125	1	> 125	> 125	> 125	125	> 125	MIC (Providencia rettgeri [22]): 1 µg/mL; MIC (Providencia rettgeri [23]): 125 µg/mL; MIC (Pseudomonas aeruginosa [24]): > 125 µg/mL; MIC (Pseudomonas aeruginosa [25]): 4 µg/mL; MIC (Escherichia coli [26]): 125 µg/mL; MIC (Escherichia coli [27]): > 125 µg/mL
NCC1OC(OC2C(NC(=O)OCc3ccccc3)CC(N)C(O)C2O)C2NC2C1O (stereo unspecified)	> 125	–	–	63	63	> 125	> 125	> 125	> 125	–	> 125	> 125	–	> 125	–	> 125	> 125	125 (≈ 285 µM)	> 125	125 (≈ 285 µM)	–
NC[C@H]1O[C@H](O[C@H]2[C@H](O)[C@@H](O[C@H]3O[C@H](CO)[C@@H](O)[C@H](N)[C@H]3O)[C@H](N)C[C@@H]2N)[C@H](O)[C@@H](O)[C@@H]1O [KANAMYCIN]	–	–	–	–	–	–	–	–	125 (≈ 258 µM)	–	–	–	–	≤ 0.25	–	> 125	> 125	2 (≈ 4.13 µM)	–	> 125	–
NCC1OC(OC2C(NC(=O)OCc3ccccc3)CC(N)C(O)C2OC2O[C@H](CO)[C@@H](O)[C@H]2O)C2NC2C1O (stereo partly specified)	> 125	1	0.5	125	63	125	> 125	> 125	> 125	4	> 125	> 125	4	> 125	0.5	> 125	> 125	> 125	125	> 125	MIC (Escherichia coli [12]): 1 µg/mL

— ChEMBL document CHEMBL1121523, “Aminoglycoside antibiotics. 3. Epimino derivatives of neamine, ribostamycin, and kanamycin B” (1980)
